The values below come from PMC9734322 (Inflammation Research, 2022).

Where only a bound is given, the exact number is not on record here.

Assay [1] relates to P2X7R. As to conditions: ATP concentration required for activation; cited from earlier work.
The test system of assay [2] is ATP-induced paw edema. Nature of the assay: ATP-induced paw edema assay. Conditions: 10 mM ATP subplantar, phlogistic agent. The format is in vivo, mice (Swiss Webster). The method in brief:
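Male Swiss Webster mice (~30 g) were given test compound at 100, 500 or 1000 ng/kg i.p. 1 h before ATP (10 mM/paw subplantar, 20 µL), with 0.9% NaCl in the contralateral paw. Diclofenac 10 mg/kg i.p. was the positive control and saline the negative control. Paw volume was read by plethysmometer 60 min after ATP. Three experiments on different days; mean ± SD; one-way ANOVA/Tukey.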

For assay [3], the system named is carrageenan-induced peritonitis. In words: Carrageenan-induced peritonitis, total and differential leukocyte count. The format is in vivo, mice. Conditions: for % Mononuclear cells / % Neutrophils: mean ± SD. The essentials: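 Mice were pretreated i.p. (100 µL) with test compound or dexamethasone 10 mg/kg, then given carrageenan 10 mg/kg i.p. 1 h later; PBS pH 7.4 served as negative control. Peritoneal fluid was collected 3 h after first administration. Total leukocytes were counted in a Neubauer chamber. Slides were methanol-fixed 5 min and Giemsa-stained 15–20 min; 100 cells were counted per slide. Three experiments on different days; mean ± SD; ANOVA/Tukey.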

Assay [4] deals with platelet-rich plasma (PRP). Conditions: 1 µM, ADP 15 µM.
Assay [5] concerns calcium-dependent coagulation cascade factors (plasma). Nature of the assay: Plasma recalcification time test. The format is biochemical, human. Conditions: control 196.9 ± 9 s. The essentials:
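Pooled citrated plasma from healthy donors (100 µL) was incubated with saline or test compound for 10 min at 37 °C. CaCl₂ was added (12.5 mM final) and clotting time recorded in a coagulometer. Mean ± SEM.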

The test system of assay [6] is extrinsic pathway and common pathways of the coagulation cascade (plasma). In words: Prothrombin time test. As to conditions: control 15 ± 2 s. The format is biochemical, human.
Assay [7] has as its system initiation or propagation pathway of the coagulation cascade (plasma). Nature of the assay: Activated partial thromboplastin time. The format is biochemical, human. Conditions: control 41.3 ± 0.7 s.
Setting [8] is: pretreatment, then carrageenan 10 mg/kg 1 h later.
Setting [9] is: substance alone, 10 mg/kg as printed, differential count of 100 cells.

Broadly, the EC50 is the concentration that produces a half-maximal response. As for `Nc1ncnc2c1ncn2[C@@H]1O[C@H](COP(=O)(O)OP(=O)(O)OP(=O)(O)O)[C@@H](O)[C@H]1O` [ATP], the EC50 in assay [1] is ≥ 100 µM. The “increase in paw edema compared to the saline group” value in assay [2] is 30%.

In the case of `C[C@@H]1C[C@H]2[C@@H]3CCC4=CC(=O)C=C[C@]4(C)[C@@]3(F)[C@@H](O)C[C@]2(C)[C@@]1(O)C(=O)CO` [dexamethasone], the “carrageenan-induced increase in white blood cells” value in assay [3] (dexamethasone 10 mg/kg i.p. pretreatment) is recorded as “reversed”. In assay [3] (setting [8]), the “% Mononuclear cells” value is 72 ± 9ª % and the “% Neutrophils” value is 27 ± 9ª^,g %. In addition, in assay [3] (setting [9]), the “% Mononuclear cells” value is reported as 90 ± 6ª % and the “% Neutrophils” value is 9 ± 7ª %.

For carrageenan, in assay [3] (setting [9]), the “% Mononuclear cells” value worked out at 28 ± 8% and the “% Neutrophils” value is 67 ± 10%.

Take `COC(=O)[C@H](c1ccccc1Cl)N1CCc2sccc2C1` [clopidogrel]: the ADP-induced platelet aggregation result in assay [4] is given as “inhibited ADP-induced platelet aggregation”.

For the molecule `COc1cc(S(=O)(=O)O)cc2cc(S(=O)(=O)O)c(NC(=O)c3ccc(C)c(NC(=O)c4cccc(NC(=O)Nc5cccc(C(=O)Nc6cc(C(=O)Nc7cc8c(OC)cc(S(=O)(=O)O)cc8cc7S(=O)(=O)O)ccc6C)c5)c4)c3)cc12` [NF770], the “plasma recalcification clotting time” value was found to be 200.4 ± 12 s in assay [5] (1 µM) and 198 ± 8 s in assay [5] (10 µM). In addition, the prothrombin time in assay [6] (1 µM) is on record as 15.5 ± 1 s; in assay [6] (10 µM) it was 15.7 ± 1 s. The “clotting time in the aPTT test” value is reported as 40.9 ± 1 s in assay [7] (1 µM) and 42.2 ± 1 s in assay [7] (10 µM).

Turning to `O=C1CN=C(c2cccc(Br)c2)c2oc3ccccc3c2N1` [5-BDBD], the “plasma recalcification clotting time” value is 204.6 ± 9 s in assay [5] (1 µM) and 195 ± 7 s in assay [5] (10 µM). Moreover, the prothrombin time in assay [6] (1 µM) stood at 15.4 ± 0.7 s; in assay [6] (10 µM), 15.7 ± 0.5 s. The “clotting time in the aPTT test” value in assay [7] (1 µM) came out at 41.9 ± 0.6 s; in assay [7] (10 µM), 42.5 ± 0.8 s.
